Values joined by “and” are separate entries in the source; they are usually repeats but may differ in a detail not shown here. Equal values may be shown once.
System: Fibroblast
Assay: Multiplex assay against human fibroblast
Format: toxicity, cell-based
Conditions: number of replicates 2
Procedure, shortened: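 Cells were classed with CellPathfinder machine-learning gating, first as Hoechst high-intensity objects or normal cells, then (normal cells) as healthy, pyknosed or fragmented nuclei, and finally (pyknosed cells) as mitotic or apoptotic. Staining of live cells at seeding used Hoechst33342, BioTracker Green Microtubule Cytoskeleton Dye, MitoTracker Red and Annexin V Alexa Fluor 680, with imaging on a CQ1 microscope at 37°C and 5% CO2 after compound addition. Tubulin, mitochondrial-mass and membrane-permeability phenotypes are per cents of healthy-nucleus cells.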

[1] = 12 h, 0 µM, compound concentration 0 uM
[2] = 12 h, 1 µM, compound concentration 1 uM
[3] = 24 h, 0 µM, compound concentration 0 uM
[4] = 24 h, 1 µM, compound concentration 1 uM
[5] = 48 h, 0 µM, compound concentration 0 uM
[6] = 48 h, 1 µM, compound concentration 1 uM
[7] = 12 h, 10 µM, compound concentration 10 uM
[8] = 24 h, 10 µM, compound concentration 10 uM
[9] = 48 h, 10 µM, compound concentration 10 uM

## COc1cc(C(N)=O)ccc1Nc1ncc2c(n1)N(CCC(C)C)[C@H](C)C(=O)N2C
[1]
  Population Apoptotic (%): 87% and 56%
  Population Fragmented Nuclei (%): 48% and 61%
  Population Healthy Nuclei (%): 41% and 32%
  Population Hoechst High Intensity Objects (%): 0%
  Population Mitochondria Different-Phenotype (%): 0% and 3%
  Population Normal (%): 100%
  Population Pyknosed Nuclei (%): 9% and 5%
  Population Tubulin-Different-Phenotype (%): 79% and 61%
  Total Cell Count: 166 and 267
[2]
  Population Apoptotic (%): 56% and 34%
  Population Fragmented Nuclei (%): 17% and 20%
  Population Healthy Nuclei (%): 57% and 64%
  Population Hoechst High Intensity Objects (%): 0%
  Population Membrane Permeable-Phenotype (%): 7% and 15%
  Population Mitochondria Different-Phenotype (%): 0% and 2%
  Population Mitotic Cells (%): 43% and 65%
  Population Normal (%): 99% and 100%
  Population Pyknosed Nuclei (%): 25% and 15%
  Population Tubulin-Different-Phenotype (%): 22% and 28%
  Total Cell Count: 148 and 165
[3]
  Population Apoptotic (%): 80% and 69%
  Population Fragmented Nuclei (%): 54% and 72%
  Population Healthy Nuclei (%): 29% and 21%
  Population Hoechst High Intensity Objects (%): 0%
  Population Membrane Permeable-Phenotype (%): 17% and 9%
  Population Mitochondria Different-Phenotype (%): 4% and 7%
  Population Mitotic Cells (%): 19% and 30%
  Population Normal (%): 100%
  Population Tubulin-Different-Phenotype (%): 78% and 65%
  Total Cell Count: 162 and 237
[4]
  Population Apoptotic (%): 54% and 61%
  Population Fragmented Nuclei (%): 13% and 27%
  Population Healthy Nuclei (%): 65% and 56%
  Population Hoechst High Intensity Objects (%): 0%
  Population Membrane Permeable-Phenotype (%): 10% and 5%
  Population Mitochondria Different-Phenotype (%): 0%
  Population Mitotic Cells (%): 45% and 38%
  Population Normal (%): 100%
  Population Pyknosed Nuclei (%): 20% and 15%
  Population Tubulin-Different-Phenotype (%): 10% and 14%
  Total Cell Count: 152 and 166
[5]
  Population Apoptotic (%): 82% and 80%
  Population Fragmented Nuclei (%): 64% and 84%
  Population Healthy Nuclei (%): 21% and 9%
  Population Hoechst High Intensity Objects (%): 0%
  Population Membrane Permeable-Phenotype (%): 18% and 8%
  Population Mitochondria Different-Phenotype (%): 0% and 8%
  Population Mitotic Cells (%): 17% and 20%
  Population Normal (%): 100%
  Population Pyknosed Nuclei (%): 13% and 6%
  Population Tubulin-Different-Phenotype (%): 64% and 56%
  Total Cell Count: 171 and 241
[6]
  Population Apoptotic (%): 68% and 46%
  Population Fragmented Nuclei (%): 18% and 25%
  Population Healthy Nuclei (%): 66%
  Population Hoechst High Intensity Objects (%): 0%
  Population Membrane Permeable-Phenotype (%): 9% and 11%
  Population Mitochondria Different-Phenotype (%): 0%
  Population Mitotic Cells (%): 32% and 53%
  Population Normal (%): 100%
  Population Pyknosed Nuclei (%): 15% and 8%
  Population Tubulin-Different-Phenotype (%): 8% and 10%
  Total Cell Count: 161 and 162

## c1ccc2c(-c3coc4cc(-c5ccc(N6CCNCC6)cc5)cnc34)ccnc2c1
[2]
  Population Apoptotic (%): 33% and 46%
  Population Fragmented Nuclei (%): 18%
  Population Healthy Nuclei (%): 69% and 66%
  Population Hoechst High Intensity Objects (%): 0%
  Population Mitochondria Different-Phenotype (%): 0% and 2%
  Population Mitotic Cells (%): 66% and 53%
  Population Normal (%): 100%
  Population Pyknosed Nuclei (%): 16% and 14%
  Population Tubulin-Different-Phenotype (%): 10% and 15%
  Total Cell Count: 182 and 274
[7]
  Population Apoptotic (%): 68% and 73%
  Population Fragmented Nuclei (%): 15% and 7%
  Population Hoechst High Intensity Objects (%): 0%
  Population Mitochondria Different-Phenotype (%): 8% and 0%
  Population Mitotic Cells (%): 31% and 26%
  Population Normal (%): 100% and 98%
  Population Pyknosed Nuclei (%): 52% and 91%
  Population Tubulin-Different-Phenotype (%): 35% and 100%
  Total Cell Count: 223 and 162
[4]
  Population Apoptotic (%): 44% and 60%
  Population Healthy Nuclei (%): 73% and 71%
  Population Hoechst High Intensity Objects (%): 0%
  Population Mitochondria Different-Phenotype (%): 0% and 2%
  Population Mitotic Cells (%): 56% and 40%
  Population Normal (%): 100%
  Population Pyknosed Nuclei (%): 12% and 11%
  Population Tubulin-Different-Phenotype (%): 15% and 9%
  Total Cell Count: 195 and 271
[8]
  Population Apoptotic (%): 77% and 80%
  Population Fragmented Nuclei (%): 9%
  Population Hoechst High Intensity Objects (%): 0%
  Population Mitotic Cells (%): 22% and 19%
  Population Normal (%): 98% and 100%
  Population Pyknosed Nuclei (%): 83% and 66%
  Population Tubulin-Different-Phenotype (%): 80% and 50%
  Total Cell Count: 163 and 202
[6]
  Population Apoptotic (%): 53% and 48%
  Population Fragmented Nuclei (%): 16% and 27%
  Population Healthy Nuclei (%): 76% and 63%
  Population Mitochondria Different-Phenotype (%): 0%
  Population Mitotic Cells (%): 46% and 51%
  Population Normal (%): 100% and 99%
  Population Pyknosed Nuclei (%): 6% and 8%
  Population Tubulin-Different-Phenotype (%): 10% and 11%
  Total Cell Count: 208 and 323
[9]
  Population Apoptotic (%): 84% and 91%
  Population Fragmented Nuclei (%): 21%
  Population Healthy Nuclei (%): 28% and 18%
  Population Hoechst High Intensity Objects (%): 0%
  Population Mitochondria Different-Phenotype (%): 2% and 7%
  Population Mitotic Cells (%): 8%
  Population Normal (%): 99%
  Population Pyknosed Nuclei (%): 50% and 63%
  Population Tubulin-Different-Phenotype (%): 44% and 38%
  Total Cell Count: 171 and 210

## CS(=O)(=O)c1ccc(C(=O)Nc2cccc(COc3cc(F)c(Br)cc3CN3CC[C@H](O)C3)c2)c(Cl)c1.O=CO
[2]
  Population Apoptotic (%): 46% and 35%
  Population Healthy Nuclei (%): 48% and 72%
  Population Mitotic Cells (%): 53% and 64%
  Population Pyknosed Nuclei (%): 41% and 16%
  Total Cell Count: 114 and 171
[7]
  Population Apoptotic (%): 51% and 40%
  Population Healthy Nuclei (%): 48% and 51%
  Population Mitotic Cells (%): 48% and 59%
  Population Pyknosed Nuclei (%): 33% and 23%
  Total Cell Count: 211 and 262
[4]
  Population Apoptotic (%): 55% and 57%
  Population Healthy Nuclei (%): 50%
  Population Mitotic Cells (%): 42%
  Population Pyknosed Nuclei (%): 39% and 18%
  Total Cell Count: 120 and 190
[8]
  Population Apoptotic (%): 77% and 74%
  Population Healthy Nuclei (%): 53% and 58%
  Population Mitotic Cells (%): 22%
  Population Pyknosed Nuclei (%): 26% and 19%
  Total Cell Count: 217 and 251
[6]
  Population Apoptotic (%): 75% and 82%
  Population Healthy Nuclei (%): 62%
  Population Mitotic Cells (%): 24%
  Population Pyknosed Nuclei (%): 23% and 11%
  Total Cell Count: 123 and 198
[9]
  Population Apoptotic (%): 92% and 82%
  Population Healthy Nuclei (%): 62% and 60%
  Population Mitotic Cells (%): 7%
  Population Pyknosed Nuclei (%): 15% and 14%
  Total Cell Count: 245 and 274

— ChEMBL document CHEMBL5303300, “EUbOPEN Chemogenomics Library - Multiplex” (2023)
